Measured values gathered from unrelated publications.
Effect on: ABTS scavenging

`COc1ccc(-c2nc3cc(C)c(C)cc3[nH]2)cc1OCc1ccccc1` gave an IC50 of 1830 nM (absorbance).
For `O=C(O)c1cc(O)c(O)c(O)c1`, the IC50 was 8190 nM (absorbance).
`O=C(Cc1c[nH]c2ccccc12)Nc1cccc(I)c1` gave an IC50 of 1150 nM.
`COc1ccc(-c2nc3ccccc3[nH]2)cc1OCc1ccccc1` gave an IC50 of 1760 nM (absorbance).
With `COc1cc(-c2oc3cc(O)cc(O)c3c(=O)c2O[C@@H]2O[C@H](CO)[C@@H](O)[C@H](O)[C@H]2O)ccc1O` the IC50 was 15300 nM (absorbance).
`Cc1cc2nc(-c3ccccc3OCc3ccccc3)[nH]c2cc1C` gave an IC50 of 1780 nM (absorbance).
`O=C1O[C@H]([C@@H](O)CO)C(O)=C1O` gave an IC50 of 1.4 µg/mL.
For `Cc1ccc(NC(=O)Cc2c[nH]c3ccccc23)cc1C`, the IC50 was 1580 nM.
`Cc1c(C)c2c(c(C)c1O)CC[C@@](C)(CCC[C@H](C)CCC[C@H](C)CCCC(C)C)O2` gave an IC50 of 8.37 µg/mL.
`Cc1ccc(NC(=O)Cc2c[nH]c3ccccc23)c(C)c1` gave an IC50 of 1900 nM.
With `Clc1ccc2[nH]c(-c3ccccc3OCc3ccccc3)nc2c1` the IC50 was 1780 nM (absorbance).
With `O=c1c(O[C@@H]2O[C@H](CO)[C@@H](O)[C@H](O)[C@H]2O)c(-c2ccc(O)c(O)c2)oc2cc(O)cc(O)c12` the IC50 was 6510 nM (absorbance).
With `Fc1ccc2[nH]c(-c3ccccc3OCc3ccccc3)nc2c1` the IC50 was 1770 nM (absorbance).
With `O=c1oc2c(O)c(O)cc3c(=O)oc4c(O)c(O)cc1c4c23` the IC50 was 5760 nM (absorbance).
With `CCCCCCCCOc1ccc(NC(=O)Cc2c[nH]c3ccccc23)cc1` the IC50 was 1800 nM.
